In ChEMBL document CHEMBL2380254, “Optimization of tocotrienols as antiproliferative and antimigratory leads” (Eur J Med Chem, 2013):

Key:
Type in all cases: functional
M14 = experiment: Growth inhibition of human M14 cells assessed as cell growth at 10 uM after 48 hrs by sulforhodamine B assay; conditions: M14, 48 h, read-out: Activity
Method in brief: (§1)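 NCI-60 single-dose screen at 10 µM: cells in RPMI 1640 with 5% FBS, preincubated 24 h, then exposed 48 h at 37 °C. TCA fixation (16% final for suspension cells), SRB staining, absorbance 515 nm. Percent growth relative to time-zero and untreated control plates; negative values indicate cell kill.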

MCF7 = experiment: Growth inhibition of human MCF7 cells assessed as cell growth at 10 uM after 48 hrs by sulforhodamine B assay; conditions: MCF7, 48 h, read-out: Activity
Method in brief: (§2)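 Single-dose NCI-60 screen: adherent cells in RPMI 1640 with 5% FBS were exposed to 10 µM for 48 h at 37 °C after a 24 h preincubation. They were fixed in situ with cold TCA (10% final), stained with 0.4% SRB in 1% acetic acid, solubilized in 10 mM Tris base, and read at 515 nm. Percent growth was taken relative to time-zero and control plates.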

Malme-3M = experiment: Growth inhibition of human MALME-3M cells after 48 hrs by sulforhodamine B assay
Method in brief: (§3)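 NCI-60 panel cells grown in RPMI 1640 with 5% FBS and 2 mM L-glutamine, seeded at 5000–40,000 cells/well and preincubated 24 h. Five 10-fold dilutions (0.001–100 µM) from DMSO stocks were added for 48 h at 37 °C. Adherent cells were fixed with cold TCA (10% final) for 60 min at 4 °C, stained with 0.4% SRB, and read at 515 nm. GI50 was set where 100×(T−T0)/(C−T0)=50.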

SNB-19 = experiment: Growth inhibition of human SNB19 cells assessed as cell growth at 10 uM after 48 hrs by sulforhodamine B assay; conditions: SNB-19, 48 h, read-out: Activity
Method in brief: (§4)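 Single-dose NCI-60 test at 10 µM. Cells were grown in RPMI 1640 with 5% FBS and 2 mM L-glutamine, preincubated 24 h, with T0 plates TCA-fixed. Exposure was 48 h at 37 °C, 5% CO2. Cells were fixed with cold TCA (final 10%, 4 °C, 60 min), stained with SRB and read at 515 nm. Percent growth was taken relative to T0 and untreated control; negative values denote cell kill.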

SK-OV-3 = experiment: Growth inhibition of human SKOV3 cells after 48 hrs by sulforhodamine B assay; conditions: SK-OV-3, 48 h
Method in brief: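 NCI-60 five-dose screen. Cells were grown in RPMI 1640 with 5% FBS and 2 mM L-glutamine, plated at 5000–40,000 cells/well and incubated 24 h before dosing, with T0 plates TCA-fixed. DMSO stocks were diluted to doses of […] and exposed 48 h at 37 °C, 5% CO2. Cells were fixed with cold TCA (final 10%, 60 min, 4 °C), stained with 0.4% SRB in 1% acetic acid for 10 min, solubilized in 10 mM trizma base and read at 515 nm. GI50 is where 100×(T−T0)/(C−T0)=50.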

A549 = experiment: Growth inhibition of human A549/ATCC cells after 48 hrs by sulforhodamine B assay; conditions: A549, 48 h
Method in brief: (§5)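 NCI-60 screen: cells in RPMI 1640 with 5% FBS and 2 mM glutamine, 5000–40,000 cells/well, preincubated 24 h. Five concentrations (10-fold dilutions; 100 to 0.001 µM) applied for 48 h at 37 °C. TCA fixation, SRB stain, absorbance at 515 nm. Time-zero plates included; GI50 where 100×(T−T0)/(C−T0)=50.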

HL-60(TB) = experiment: Growth inhibition of human HL-60(TB) cells after 48 hrs by sulforhodamine B assay; conditions: HL-60, 48 h
Method in brief: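 HL-60(TB) cells (suspension) grown in RPMI 1640 with 5% FBS and 2 mM L-glutamine. They were plated and preincubated for 24 h, with T0 plates fixed at that point. Drug was given at five 10-fold dilutions for 48 h at 37 °C. Settled cells were fixed with TCA (16% final), stained with 0.4% SRB in 1% acetic acid and read at 515 nm. GI50 was taken where 100×(T−T0)/(C−T0)=50.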

SK-MEL-2 = experiment: Growth inhibition of human SK-MEL-2 cells after 48 hrs by sulforhodamine B assay; conditions: SK-MEL-2, 48 h; method in brief: as §3
DU-145 = experiment: Growth inhibition of human DU145 cells after 48 hrs by sulforhodamine B assay; conditions: DU-145, 48 h; method in brief: as §5
OVCAR-4 = experiment: Growth inhibition of human OVCAR4 cells assessed as cell growth at 10 uM after 48 hrs by sulforhodamine B assay; conditions: OVCAR-4, 48 h, read-out: Activity; method in brief: as §2
OVCAR-5 [1] = experiment: Growth inhibition of human OVCAR5 cells after 48 hrs by sulforhodamine B assay; conditions: OVCAR-5, 48 h; method in brief: as §3
[2] = Growth inhibition of human HCC2998 cells after 48 hrs by sulforhodamine B assay; conditions: HCC 2998, 48 h; method in brief: as §5
HCT-15 = experiment: Growth inhibition of human HCT15 cells assessed as cell growth at 10 uM after 48 hrs by sulforhodamine B assay; conditions: HCT-15, 48 h, read-out: Activity; method in brief: as §1
[3] = Growth inhibition of human NCI-ADR-RES cells assessed as cell growth at 10 uM after 48 hrs by sulforhodamine B assay; conditions: read-out: Activity; method in brief: as §2
SR = experiment: Growth inhibition of human SR cells assessed as cell growth at 10 uM after 48 hrs by sulforhodamine B assay; conditions: read-out: Activity
Method in brief: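 Suspension line in RPMI 1640 with 5% FBS, single 10 µM dose for 48 h. Settled cells were fixed with TCA (final 16%), then SRB-stained and read at 515 nm. Percent growth was taken versus T0 and control; negative values denote cytotoxicity.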

T47D = experiment: Growth inhibition of human T47D cells assessed as cell growth at 10 uM after 48 hrs by sulforhodamine B assay; conditions: read-out: Activity; method in brief: as §4
NCI-H23 = experiment: Growth inhibition of human NCI-H23 cells after 48 hrs by sulforhodamine B assay; conditions: NCI-H23, 48 h; method in brief: as §3
[4] = Growth inhibition of human NCI-ADR-RES cells after 48 hrs by sulforhodamine B assay; method in brief: as §3
OVCAR-5 [5] = experiment: Growth inhibition of human OVCAR5 cells assessed as cell growth at 10 uM after 48 hrs by sulforhodamine B assay; conditions: OVCAR-5, 48 h, read-out: Activity; method in brief: as §2
HT-29 = experiment: Growth inhibition of human HT-29 cells assessed as cell growth at 10 uM after 48 hrs by sulforhodamine B assay; conditions: HT-29, 48 h, read-out: Activity; method in brief: as §1
NCI-H460 = experiment: Growth inhibition of human NCI-H460 cells assessed as cell growth at 10 uM after 48 hrs by sulforhodamine B assay; conditions: NCI-H460, 48 h, read-out: Activity; method in brief: as §2
MDA-MB-435 = experiment: Growth inhibition of human MDA-MB-435 cells assessed as cell growth at 10 uM after 48 hrs by sulforhodamine B assay; conditions: MDA-MB-435, 48 h, read-out: Activity; method in brief: as §2
[6] = Growth inhibition of human EKVX cells after 48 hrs by sulforhodamine B assay; method in brief: as §5
[7] = Growth inhibition of human Hs 578T cells after 48 hrs by sulforhodamine B assay; method in brief: as §5

Compound: CC(C)=CCC/C(C)=C/CC/C(C)=C/CC[C@]1(C)CCc2c3c(cc(C)c2O1)OCN(CCc1ccc(O)cc1)C3
- growth at 10 µM (M14): 9.79%
- growth at 10 µM (MCF7): -86.3%
- GI50 (Malme-3M): 7060 nM
- growth at 10 µM (SNB-19): 92.1%
- GI50 (SK-OV-3): 6200 nM
- GI50 (A549): 6090 nM
- GI50 (HL-60(TB)): 3340 nM
- GI50 (SK-MEL-2): 7020 nM
- GI50 (DU-145): 5750 nM
- growth at 10 µM (OVCAR-4): 3.53%
- GI50 (OVCAR-5 [1]): 6110 nM
- GI50 [2]: 1710 nM
- growth at 10 µM (HCT-15): 80.4%
- growth at 10 µM [3]: 37.5%
- growth at 10 µM (SR): 1.96%
- growth at 10 µM (T47D): 6.16%
- GI50 (NCI-H23): 6820 nM
- GI50 [4]: 5930 nM
- growth at 10 µM (OVCAR-5 [5]): 91.2%
- growth at 10 µM (HT-29): 18.6%
- growth at 10 µM (NCI-H460): -44.4%
- growth at 10 µM (MDA-MB-435): -53.1%
- GI50 [6]: 6130 nM
- GI50 [7]: 6290 nM

Compound: CC(C)=CCC/C(C)=C/CC/C(C)=C/CC[C@]1(C)CCc2c3c(cc(C)c2O1)OCN(C1CCN(Cc2ccccc2)CC1)C3
- growth at 10 µM (M14): 50.1%
- growth at 10 µM (MCF7): -36%
- GI50 (Malme-3M): 2130 nM
- growth at 10 µM (SNB-19): 68.2%
- GI50 (SK-OV-3): 1930 nM
- GI50 (A549): 1570 nM
- GI50 (HL-60(TB)): 349 nM
- GI50 (SK-MEL-2): 2300 nM
- GI50 (DU-145): 1890 nM
- growth at 10 µM (OVCAR-4): 59%
- GI50 (OVCAR-5 [1]): 2170 nM
- GI50 [2]: 626 nM
- growth at 10 µM (HCT-15): 86.4%
- growth at 10 µM [3]: 62.9%
- growth at 10 µM (SR): -35%
- growth at 10 µM (T47D): 89.3%
- GI50 (NCI-H23): 1510 nM
- GI50 [4]: 2560 nM
- growth at 10 µM (OVCAR-5 [5]): 79%
- growth at 10 µM (HT-29): 22.7%
- growth at 10 µM (NCI-H460): -78.7%
- growth at 10 µM (MDA-MB-435): 3.07%
- GI50 [6]: 1690 nM
- GI50 [7]: 1510 nM

Compound: CC(C)=CCC/C(C)=C/CC/C(C)=C/CC[C@]1(C)CCc2c3c(c(C)c(C)c2O1)OCN(CCCCCCO)C3
- growth at 10 µM (M14): 26%
- growth at 10 µM (MCF7): -69.5%
- GI50 (Malme-3M): 2780 nM
- growth at 10 µM (SNB-19): 18.1%
- GI50 (SK-OV-3): 2570 nM
- GI50 (A549): 3090 nM
- GI50 (HL-60(TB)): 3580 nM
- GI50 (SK-MEL-2): 3270 nM
- GI50 (DU-145): 2960 nM
- growth at 10 µM (OVCAR-4): 3.51%
- GI50 (OVCAR-5 [1]): 2760 nM
- GI50 [2]: 2620 nM
- growth at 10 µM (HCT-15): 38.4%
- growth at 10 µM [3]: 30.1%
- growth at 10 µM (SR): -34.8%
- growth at 10 µM (T47D): 8.28%
- GI50 (NCI-H23): 2840 nM
- GI50 [4]: 2870 nM
- growth at 10 µM (OVCAR-5 [5]): 39%
- growth at 10 µM (HT-29): 17.4%
- growth at 10 µM (NCI-H460): 2.49%
- growth at 10 µM (MDA-MB-435): 22.1%
- GI50 [6]: 2660 nM
- GI50 [7]: 3040 nM
